The values below come from ChEMBL document CHEMBL4229446, “Development of Novel Monoamine Oxidase-B (MAO-B) Inhibitors with Reduced Blood-Brain Barrier Permeability for the Potential Management of Noncentral Nervous System (CNS) Diseases” (J Med Chem, 2018).

pIC50: −log10 of the molar value.

Data set [1] addresses T1, Amine oxidase [flavin-containing] A (Homo sapiens, UniProt P21397).
T1 sequence (P21397 whole entry): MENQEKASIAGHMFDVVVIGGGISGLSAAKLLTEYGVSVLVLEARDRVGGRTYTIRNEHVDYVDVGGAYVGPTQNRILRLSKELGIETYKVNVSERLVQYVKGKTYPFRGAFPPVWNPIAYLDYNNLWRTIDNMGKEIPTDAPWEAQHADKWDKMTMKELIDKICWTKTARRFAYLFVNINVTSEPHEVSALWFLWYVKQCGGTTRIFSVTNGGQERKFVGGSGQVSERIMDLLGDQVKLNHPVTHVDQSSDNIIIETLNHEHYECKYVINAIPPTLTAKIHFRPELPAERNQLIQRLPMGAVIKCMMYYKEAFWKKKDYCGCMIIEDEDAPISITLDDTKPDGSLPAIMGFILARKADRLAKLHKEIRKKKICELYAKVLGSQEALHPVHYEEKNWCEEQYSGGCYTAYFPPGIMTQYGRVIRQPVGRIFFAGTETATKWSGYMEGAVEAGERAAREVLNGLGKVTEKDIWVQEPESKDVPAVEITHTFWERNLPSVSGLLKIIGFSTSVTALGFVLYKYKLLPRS
As to the kind of experiment: Inhibition of human recombinant MAO-A expressed in baculovirus infected BTI-TN-5B1-4 insect cells using tyramine as substrate preincubated for 1 hr followed by substrate addition and measured after 30 mins by resazurin dye-based fluorescence assay. Background: The colour change of resazurin is a common sign of viable cells or microbes.

Data set [2] can be described thus: Metabolic stability in mouse plasma assessed as parent compound remaining at 5 uM after 4 hrs by UPLC-MS/MS analysis. Type of data set: ADME, cell-free. The conditions noted are these: read-out: Stability. An outline of the steps:
(§1)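 Compound at 5 μM was incubated in mouse or human plasma at 37 °C with shaking. Sampled at 0, 5, 15, 30, 60, 120 and 240 min and stopped with ice-cold acetonitrile/0.1% formic acid containing internal standard. Supernatants analysed by UPLC-MS/MS for parent remaining. Run in triplicate.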

A short description of data set [3]: AUClast in C57BL/6 mouse brain at 24.5 mg/kg, po administered as single dose measured 24 hrs by UPLC-MS/MS analysis. Type of data set: ADME, organism-based. On the set-up: dose 24.5 mg/kg, route oral, time 0 - last. The method in brief: (§2)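 15 animals dosed, 3 sacrificed at each of 1, 2, 4, 6 and 24 h. Plasma and brain homogenate were extracted and quantified by UPLC-MS/MS. Parameters came from noncompartmental analysis. Values above or below the limit of quantification, or undetected, were omitted. Kp = AUClast brain/plasma.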

A short description of data set [4]: Metabolic stability in cryopreserved mouse hepatocytes assessed as parent compound remaining at 1 uM after 60 mins by UPLC-MS/MS analysis. Type of data set: ADME, cell-based, Hepatocyte. The settings on record: read-out: Stability.
The nature of data set [5]: Ratio of AUClast in brain to plasma in C57BL/6 mouse at 24.5 mg/kg, sc administered as single dose measured 24 hrs by UPLC-MS/MS analysis. In kind it is ADME, organism-based. An outline of the steps: as §2
Data set [6] relates to Mus musculus. As to the kind of experiment: Acute toxicity in C57BL/6 mouse assessed as abnormal clinical signs at […], iv administered as single dose measured after 24 hrs post-injection. The settings on record: in vivo. Type of data set: organism-based.
Data set [7] has as its system Mus musculus. As to the kind of experiment: Acute toxicity in C57BL/6 mouse assessed as abnormal clinical signs at […], po administered as single dose measured after 24 hrs post-injection. In kind it is organism-based. The conditions noted are these: in vivo.
Data set [8] can be described thus: Metabolic stability in human liver microsomes assessed as parent compound remaining at 1 uM after 60 mins by UPLC-MS/MS analysis. In kind it is ADME, microsome. The settings on record: liver microsomes, read-out: Stability. The method in brief: (§3)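 Compound at 1 μM with 0.5 mg/mL mouse or human liver microsomes in 100 mM potassium phosphate pH 7.4, 3.3 mM MgCl2, 1 mM NADPH, at 37 °C. Started with NADPH; minus-NADPH control run. Stopped at 0, 5, 15, 30, 45 and 60 min with acetonitrile/formic acid plus internal standard. Parent remaining by UPLC-MS/MS, in triplicate.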

Data set [9] can be described thus: Tmax in C57BL/6 mouse brain at 24.5 mg/kg, iv administered as single dose measured 24 hrs by UPLC-MS/MS analysis. In kind it is ADME, organism-based. The method in brief:
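Brains weighed, portion bead-homogenised in 50 mM ammonium formate, extracted in acidified organic solvent, quantified by UPLC-MS/MS. ng/g taken as ng/mL. Tmax from noncompartmental analysis.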

Data set [10] concerns P-gp (MDR1). As to the kind of experiment: Efflux ratio of apparent permeability in MDCK2-MDR1 cells at 10 uM after 1 hr in absence of P-gp inhibitor verapamil by UPLC-MS/MS analysis. In kind it is ADME, cell-based, Canis lupus familiaris. The settings on record: dog, MDCK-MDR1. An outline of the steps: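 MDCK-WT (MEM-α/10% FBS) or MDCK-MDR1 II (DMEM/10% FBS) cells were grown 3 days on 12-well transwells. Integrity was checked by TEER and 100 μM Lucifer yellow. Cells were washed in HBSS/10 mM HEPES. Compound at 10 μM was added apically or basally, in triplicate, ±100 μM verapamil. Receiver sampled at 1 h by UPLC-MS/MS. Efflux ratio = Papp B→A / Papp A→B.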

A short description of data set [11]: Metabolic stability in mouse liver microsomes assessed as parent compound remaining at 1 uM after 60 mins in presence of NADPH by UPLC-MS/MS analysis. Type of data set: ADME, microsome. The conditions noted are these: read-out: Stability. An outline of the steps:
as §3

Data set [12] can be described thus: Efflux ratio of apparent permeability in MDCK-WT cells at 10 uM after 1 hr in absence of P-gp inhibitor verapamil by UPLC-MS/MS analysis. The conditions noted are these: dog.
Data set [13] relates to Mus musculus. As to the kind of experiment: Acute toxicity in C57BL/6 mouse assessed as abnormal clinical signs at […], sc administered as single dose measured after 24 hrs post-injection. The settings on record: in vivo. In kind it is organism-based.
The nature of data set [14]: Apparent half-life of the terminal disposition phase in C57BL/6 mouse plasma at 24.5 mg/kg, po administered as single dose measured 24 hrs by UPLC-MS/MS analysis. Type of data set: ADME, organism-based. The settings on record: read-out: t1/2 lambda z (converted). An outline of the steps:
as §2

The nature of data set [15]: Metabolic stability in human plasma assessed as parent compound remaining at 5 uM after 4 hrs by UPLC-MS/MS analysis. Type of data set: ADME, cell-free. The conditions noted are these: read-out: Stability. The method in brief:
as §1

A short description of data set [16]: Tmax in C57BL/6 mouse brain at 23.4 mg/kg, po administered as single dose measured 24 hrs by UPLC-MS/MS analysis. Type of data set: ADME, organism-based. An outline of the steps: (§4)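 15 animals dosed, 3 killed at each of 1, 2, 4, 6 and 24 h. Plasma and brain homogenate (ammonium formate, acidified organic extraction) assayed by UPLC-MS/MS, brain ng/g taken as ng/mL. Noncompartmental parameters exclude values above/below quantification limit or undetected. Kp = AUClast brain/plasma.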

Data set [17] can be described thus: Cmax in C57BL/6 mouse plasma at 23.4 mg/kg, sc administered as single dose measured 24 hrs by UPLC-MS/MS analysis. Type of data set: ADME, organism-based. On the set-up: dose 23.4 mg/kg, route subcutaneous. An outline of the steps: as §4
The nature of data set [18]: Ratio of AUClast in brain to plasma in C57BL/6 mouse at 23.4 mg/kg, sc administered as single dose measured 24 hrs by UPLC-MS/MS analysis. In kind it is ADME, organism-based. An outline of the steps: as §4
Data set [19] can be described thus: Apparent half-life of the terminal disposition phase in C57BL/6 mouse brain at 23.4 mg/kg, sc administered as single dose measured 24 hrs by UPLC-MS/MS analysis. Type of data set: ADME, organism-based. The settings on record: read-out: t1/2 lambda z (converted). The method in brief: as §4

Take `C[C@H](Cc1ccc(OCc2ccc(Br)c(Cl)c2)cc1)N(C)CC(=O)O`: the negative logarithm of the IC50 (pIC50) (as a rule, the IC50 on a negative log10 scale, so that one unit is a factor of ten) in data set [1] is < 4.30. Further, the remaining at 4 h, 5 µM in [2] and in [15] was ≥ 75% in each case. Moreover, the AUC(0-t) – broadly, the area under the concentration-time curve up to a stated or last time point – at 24 h in [3] turned out to be 12600 ng·h/mL. Besides, the results for the remaining at 1 h, 1 µM in [4], in [8] and in data set [11] were ≥ 90%, ≥ 90% and 93.4%, respectively. In data set [5], the Kp (in general, tissue or fluid exposure divided by exposure in the circulation) at 24 h was 0.19. The Activity result in [6], in data set [7] and in data set [13] was “Non-Toxic” in each case. Besides, the Tmax (usually the time at which the peak concentration occurs) in data set [9] came out at 4 h. The efflux ratio (commonly a quotient of directional permeabilities that is used to spot active efflux) at 1 h, 10 µM in [10] amounted to 2.12; in data set [12], 1.33. Besides, the half-life in data set [14] was 3.59 h.

For `CN(CC(=O)O)[C@H](CC#N)Cc1ccc(OCc2ccc(Cl)c(Cl)c2)cc1`, the time of peak concentration (Tmax) in [16] was found to be 1 h. Also, the negative-log IC50 (pIC50) in data set [1] was 3.90. The remaining at 4 h, 5 µM in [2] and in [15] was ≥ 75% throughout. Besides, the concentration in data set [17] peaked (Cmax) at 13300 ng/mL. Moreover, the remaining at 1 h, 1 µM in data set [4] is 64%; in data set [8], ≥ 90%; in [11], 39%. For the same molecule, the Activity result in data set [6], in data set [7] and in [13] was “Non-Toxic” in each case. Also, the efflux ratio at 1 h, 10 µM stood at 1.14 in data set [10] and 1.07 in [12]. The Kp at 24 h in data set [18] amounted to 0.005. Also, in [19], the half-life was 1.07 h.
